Measured values reported in PubChem BioAssay AID588762 (The Scripps Research Institute Molecular Screening Center, 2011).
Activity calls are given as the source filed them.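 Rule for the calls: active = fitted IC50 at or below 10 µM in the dose response luciferase test; inactive = IC50 weaker than 10 µM.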

molecular target: Epstein-Barr virus nuclear antigen 1 (EBNA-1), Human herpesvirus 4; assay: relief of EBNA-1 Qp promoter repression – cell-based, luciferase, dose response, assay provider data, late-stage follow-up (AID 588762); details: 293T Qp-promoter luciferase reporter, EBNA-1 repression
Summary of the method: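 Material: human 293T cells transiently co-transfected with Qp-promoter luciferase reporter, Flag-tagged EBNA-1; schedule: 48 h at 37 °C after plating; signal: luminescence from Steady-Glo luciferase reagent, rising as EBNA-1 repression lifts; read-out: concentration giving half-maximal luminescence stimulation, four-parameter sigmoidal fit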

IC50 | Structure (SMILES)
inactive | COc1cccc(C(=O)Nc2nc3ccc(S(C)(=O)=O)cc3s2)c1
> 148 µM (inactive) | CS(=O)(=O)c1ccc2nc(NC(=O)c3cccc(Cl)c3)sc2c1
inactive | Cc1cc(C(=O)CSc2nnnn2-c2ccccc2)c(C)n1C
> 148 µM (inactive) | COCCn1c(C)cc(C(=O)CSc2nnnn2-c2ccccc2)c1C
inactive | CS(=O)(=O)c1ccc2nc(NC(=O)c3ccc(Cl)cc3)sc2c1
> 148 µM (inactive) | CS(=O)(=O)c1ccc2nc(NC(=O)c3cccc(F)c3)sc2c1
> 148 µM (inactive) | CS(=O)(=O)c1ccc2nc(NC(=O)c3ccccc3F)sc2c1
> 148 µM (inactive) | COc1ccccc1C(=O)Nc1nc2ccc(S(C)(=O)=O)cc2s1
> 148 µM (inactive) | Cc1ccc(C(=O)Nc2nc3ccc(Br)cc3s2)cc1C
inactive | COc1ccc(C(=O)Nc2nc3ccc(S(C)(=O)=O)cc3s2)cc1
> 148 µM (inactive) | Cc1ccc(C(=O)Nc2nc3ccc(S(C)(=O)=O)cc3s2)cc1
> 148 µM (inactive) | Cc1cccc(-n2nnnc2SCC(=O)c2cc(C)n(CC3CCCO3)c2C)c1 (centres undefined)
> 148 µM (inactive) | Cc1cc(C(=O)CSc2nnnn2-c2ccccc2)c(C)n1Cc1cccs1
> 148 µM (inactive) | CCn1c(C)cc(C(=O)CSc2nnnn2-c2ccccc2)c1C
> 16.4 µM (inactive) | COc1ccc(-n2nnnc2SCC(=O)c2cc(C)n(CC3CCCO3)c2C)cc1 (centres undefined)
> 148 µM (inactive) | Cc1cc(C(=O)CSc2nnnn2C)c(C)n1CC1CCCO1 (centres undefined)

Continued, compound first:

Structure (SMILES) | IC50
Cc1cc(C(=O)CSc2nnnn2C2CC2)c(C)n1CC1CCCO1 (centres undefined) | inactive
O=C(CSc1nnnn1-c1ccccc1)c1ccn(CC2CCCO2)c1 (centres undefined) | > 148 µM (inactive)
COc1cccc2sc(NC(=O)c3ccc(C)c(C)c3)nc12 | > 148 µM (inactive)
COc1ccc2nc(NC(=O)c3ccc(C)c(C)c3)sc2c1 | > 148 µM (inactive)
Cc1cccc(C(=O)Nc2nc3ccc(S(C)(=O)=O)cc3s2)c1 | inactive
Cc1cc(C(=O)CSc2nnnn2-c2ccc(Cl)cc2)c(C)n1CC1CCCO1 (centres undefined) | > 148 µM (inactive)
Cc1ccccc1-n1nnnc1SCC(=O)c1cc(C)n(CC2CCCO2)c1C (centres undefined) | > 148 µM (inactive)
CS(=O)(=O)c1ccc2nc(NC(=O)c3ccccc3Cl)sc2c1 | > 148 µM (inactive)
Cc1ccccc1C(=O)Nc1nc2ccc(S(C)(=O)=O)cc2s1 | > 148 µM (inactive)
Cc1ccc(C(=O)Nc2nc3cc(F)ccc3s2)cc1C | > 148 µM (inactive)
Cc1cc(C(=O)CSc2nnnn2-c2cccc(F)c2)c(C)n1CC1CCCO1 (centres undefined) | > 148 µM (inactive)
COc1ccc2sc(NC(=O)c3ccc(C)c(C)c3)nc2c1 | > 148 µM (inactive)
Cc1ccc(C(=O)Nc2nc3cc(Br)ccc3s2)cc1C | > 148 µM (inactive)
